# Assay outcomes as filed in PubChem BioAssay.
# This is a sample that favours compounds with a hit; in the whole collection about 2.9% have one here.
# INS-1E GSIS act: primary screen for activators of insulin secretion dependent on glucose, INS-1E cells, GLuc reporter luminescence; INS-1E GLuc reporter insulin secretion, 2-3 h; 370,000 tested, 0.61% active; activation, % at 16.6 µM;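 active = lowest replicate activation of at least 40%, so every replicate reaches that level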;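 also: 0% = median of neutral control wells and 100% = median of IBMX positive control wells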
# Env fusion inh: blocks HIV Env-driven cell-cell fusion. AID 651610. HeLa-JRFL Env/CEM21 cell fusion, luciferase. 360,000 tested, 1.1% active. inhibition, % at 12.3 µM;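 active = mean replicate inhibition score of at least 50 and every replicate individually at or above 50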;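 also: 0% = plate neutral controls and 100% = maraviroc near 300 nM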
# Cneo AK release: causes C. neoformans cell lysis. adenylate kinase release luminescence, 4 h; normalised: neutral wells 0, clomiphene wells 100. AID 651654. 360,000 tested, 0.2% active. lysis activity, % at 15 µM;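 active = mean lysis activity across replicates of at least 80%, whatever share of replicates individually reach that level; inactive = mean lysis activity below 80%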
#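 Assay system: Cryptococcus neoformans yeast cells / Dosing: single-point compound dose / Timing: 4 h at 37 °C static, read 1 h later / Measured by: luminescence of released adenylate kinase using an AK detection reagent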
# dFosB act-1: enhances mouse delta FosB homodimer DNA binding | P13346 | purified delta FosB, TAMRA-CDK5 oligo fluorescence polarization; percent of positive-control signal above neutral wells | activation, % at 25 µM | 340,000 tested, 0.99% active | AID 493131;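 active = mean activation above about 17%, with every replicate also reaching it, limit read from the data, passing the limit was not always enough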
# Target sequence (P13346 whole entry, looked up): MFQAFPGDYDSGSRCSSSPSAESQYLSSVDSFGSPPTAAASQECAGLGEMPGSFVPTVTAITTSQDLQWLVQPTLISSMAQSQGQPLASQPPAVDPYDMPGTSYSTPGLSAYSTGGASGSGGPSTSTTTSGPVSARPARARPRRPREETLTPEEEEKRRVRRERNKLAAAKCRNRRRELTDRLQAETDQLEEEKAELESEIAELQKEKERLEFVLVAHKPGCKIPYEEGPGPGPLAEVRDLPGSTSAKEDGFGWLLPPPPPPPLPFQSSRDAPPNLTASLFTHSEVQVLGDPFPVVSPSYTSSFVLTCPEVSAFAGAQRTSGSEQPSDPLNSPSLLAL
# CDK5 p35 inh: blocks human CDK5/p35 kinase activity; inhibition, % at 10 µM; 330,000 tested, 0.01% active; Q00535+Q15078; Recombinant CDK5/p35, ADP-Glo luminescence, 60 min; AID 488839;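 active = highest replicate inhibition of at least 50% and at least 75% of replicates reaching 50%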;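 also: plate controls were DMSO neutral control for no effect and GW8510 at 10 µM for full effect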
# PAX8 inh HTS: PAX8 transcriptional activity inhibition. RMG-I TPO-luciferase reporter, SteadyGlo, 24 h. inhibition, % at 12.6 µM. 360,000 tested, 1.2% active. AID 652154;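 active = mean replicate inhibition at least 60% with every replicate also reaching 60%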;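 also: luciferase light reporting Pax8 driven TPO promoter activity; plate controls were median of neutral control wells for no effect and mitoxantrone controls for full effect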
# dFosB act-2: delta FosB (mouse) homodimer activation. shares compounds with dFosB act-1. purified delta FosB, TAMRA-CDK5 oligo fluorescence polarization; normalised: neutral wells 0, positive control 100. activation, % at 24.9 µM. 2,400 tested, under 10 active;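 active = highest replicate activation at or above 34% and every replicate reaching that threshold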;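 also: higher polarization means more probe DNA bound by delta FosB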
# * = called active by the depositor; ? = inconclusive; / = no result given; [ ] = remark or other dose.
SMILES,INS-1E GSIS act,Env fusion inh,Cneo AK release,dFosB act-1,CDK5 p35 inh,PAX8 inh HTS,dFosB act-2
C[C@@H]1CCCCO[C@@H](CN(C)Cc2ccc(C(=O)O)cc2)[C@@H](C)CN([C@H](C)CO)C(=O)c2cc(NC(=O)Cc3ccccc3)ccc2O1,43.8,-3.0[16.7 µM],-6.1,/,/,24.0,/
Cc1ccc(C)c(NC(=O)Cn2cc(C(=O)C3CC3)c3ccccc32)c1,2.3,6.9,-1.1,72.0*,1.8,9.5,0.2
O=C(c1ccncc1)N1C[C@@H]2[C@H](c3ccccc31)[C@@H](CO)N2C(=O)c1ccccc1F,5.6,/,-3.5,/,/,3.4,/
O=C(Nc1nc(-c2ccccc2)cs1)c1ccc2c(=O)n3c(nc2c1)CCCCC3,4.4,19.4,/,18.4*,-0.2,-15.9,4.8
CN1C(=O)c2cc(NC(=O)c3cscn3)ccc2OC[C@H]2O[C@H](CC(=O)NCc3ccc(Cl)c(Cl)c3)CC[C@@H]21,-13.5,?,0.4,/,/,-3.2,/
C[C@@H]1CN([C@@H](C)CO)C(=O)c2cccc(NC(=O)Nc3ccc(F)cc3)c2O[C@@H]1CN(C)C(=O)Nc1ccc(C(F)(F)F)cc1,-22.7,-6.7[16.7 µM],3.3,/,/,-0.9,/
CCCC(=O)Nc1ccccc1-c1nnn(CC(=O)Nc2ccc(OCC)cc2)n1,/,-15.2,-3.4,41.4*,-0.6,13.8,4.1
Cc1ccc(-c2nc(SCC(=O)c3c(N)n(C)c(=O)n(C)c3=O)n[nH]2)cc1,4.2,-3.6,/,32.3*,5.3,-6.7,0.0
CO[C@@H]1CC[C@@H]2CCN(C)C(=O)[C@H](C)N(C)C(=O)c3cc(C#N)ccc3OC[C@H]1O2,-3.0,-15.4[16.7 µM],0.7,/,/,11.3,/
Cc1ccc(NC(=O)Cn2c(O)c(N=NC(=O)c3ccncc3)c3ccccc32)cc1,/,/,/,-6.4,0.3,/,/
Cc1nc2ccccn2c1C(=O)CSc1ccc(Cl)cc1Cl,/,15.5,2.2,49.8*,-0.8,-11.6,0.8
C[C@H]1CN([C@@H](C)CO)C(=O)c2cc(C#CCN(C)C)cnc2O[C@H]1CN(C)S(=O)(=O)c1cn(C)cn1,20.4,-12.5[16.7 µM],0.3,/,/,/,/
C[C@@H]1CN([C@@H](C)CO)C(=O)c2cccc(NS(=O)(=O)c3cn(C)cn3)c2O[C@@H]1CN(C)S(C)(=O)=O,13.8,/,2.3,/,/,/,/
COc1ccc(/C=N\NC(=O)c2cc(OCC(F)(F)F)ccc2OCC(F)(F)F)cc1,/,/,/,18.2*,-0.4,/,-0.5
Cc1ccc(/C=N/NC(=O)NC2CCCCC2)o1,1.2,14.8,/,-4.4,0.0,-35.8,/
CO[C@H]1CN(C)C(=O)c2cc(NC(=O)c3ccc(F)cc3)ccc2OC[C@H](C)N(C(=O)CN(C)C)C[C@H]1C,5.7,0.3[16.7 µM],11.1,/,/,-3.4,/
O=C(NCc1ccc2c(c1)OCO2)C1CCN(c2nccc(C(F)(F)F)n2)CC1,/,11.8,0.7,18.3*,-0.2,-20.6,-13.7
O=C(Nc1ccccc1)N1CC(=O)N2[C@@H](CO)[C@@H](c3ccc(C#CC4CC4)cc3)[C@@H]2C1,-4.3,/,/,/,/,-4.9,/
CCN(CC)CCN(C(=O)CCS(=O)(=O)c1ccccc1)c1nc2cc(C)cc(C)c2s1,-5.3,/,-5.3,43.2*,-2.2,-20.8,6.5
O=C(COC(=O)c1ccccc1NC(=O)c1ccco1)NCc1ccc2c(c1)OCO2,/,/,-2.1,30.4*,-0.4,/,2.3
COc1ccc([N+](=O)[O-])cc1NC(=O)CCNC(=O)Cn1ccc2ccccc2c1=O,6.0,20.9,/,19.2*,0.4,-6.5,-4.6
CC(=O)c1sc(NC(=O)c2ccc(F)c(F)c2)nc1C,-16.7,-133.5,-1.9,28.4*,1.2,/,1.3
COc1cc(-c2nc3ccccc3s2)ccc1O,/,-129.9,2.2,-12.0,2.3,/,/
CCOc1ccc(-n2c([S-])c(C(=O)Nc3ccc(S(=O)(=O)N4CCOCC4)cc3)[n+]3cc(C(N)=O)ccc23)cc1,-2.1,18.0,/,20.0*,1.0,38.5,1.6
CC(=O)Nc1ccc(NC(=O)Cc2sc(-c3cccnc3)nc2-c2ccc(C)cc2)cc1,-0.7,7.4,5.0,29.8*,0.1,10.0,0.7
SMILES,INS-1E GSIS act,Env fusion inh,Cneo AK release,dFosB act-1,CDK5 p35 inh,PAX8 inh HTS,dFosB act-2
Cc1cccc(-n2c(Cc3cc(=O)[nH]c(=O)[nH]3)nnc2SCC(=O)N2CCc3ccccc32)c1,10.0,/,-0.7,38.2*,1.3,/,-1.8
Cc1ccccc1-n1c(=O)n(Cc2ccc(C(=O)O)cc2)c(=O)c2[nH]cnc21,6.2,25.0,0.4,-0.5,-0.1,-15.5,/
CC(C)NC(=O)Nc1ccc2c(c1)C(=O)N([C@H](C)CO)C[C@@H](C)[C@@H](CN(C)S(=O)(=O)c1cccs1)OCCCC[C@H](C)O2,15.0,-2.9[16.7 µM],-2.0,/,/,-13.1,/
O=C(Nc1cccc(NC(=O)c2ccc(Br)o2)n1)c1ccc(Br)o1,26.8,-48.6,-0.8,34.4*,-0.5,/,1.1
NC(N)=NC(=O)c1nc(Cl)c(N2CCCCCC2)nc1N,30.9,61.7*,7.2,26.5*,0.5,-54.0,5.4
C[C@H]1CN(C)C(=O)Cc2cc(N)ccc2O[C@H]1CN(C)S(C)(=O)=O,-3.2,/,/,/,/,/,/
COc1cc2c(cc1OC)-c1cc(Nc3cccc(C)c3)nc(=O)n1CC2,50.8,-3.1,1.3,30.3*,0.5,-32.8,1.0
O=C(CSc1nc(-c2ccccc2)cc(=O)[nH]1)NCc1ccc2c(c1)OCO2,17.1,/,-9.7,48.6*,-0.9,/,3.2
Cc1ccc(-c2nnn(CC(=O)NC3CCCc4ccccc43)n2)cc1 (stereo not given),/,-33.1,-0.1,25.1*,/,31.3,-1.1
COc1cc(NC(=O)COc2ccccc2[N+](=O)[O-])ccc1NC(=O)c1ccco1,46.9,-33.5,-1.2,34.5*,0.7,-44.0,2.6
CN1CCN(S(=O)(=O)c2ccc(Sc3nc4ccccc4[nH]3)c3nsnc23)CC1,/,/,1.3,40.4*,-0.2,/,-7.9
COc1ccc(N(C(=O)c2snc(C(N)=O)c2N)C(C(=O)NC2CCCC2)c2cccs2)cc1OC (stereo not given),1.0,-7.1,/,36.7*,0.3,12.2,1.5
CC1=CC(C)(C)N(C(=O)c2ccccc2)c2ccccc21,/,8.7,3.9,-1.3,0.3,3.8,/
CCCNC(=O)Nc1ccc2c(c1)C(=O)N(C)C[C@H](OC)[C@@H](C)CN(C(=O)CC)[C@H](C)CO2,-9.7,-1.3[16.7 µM],1.3,/,/,-7.4,/
Cc1ccccc1-c1ccc([C@H]2[C@@H](CO)N3C(=O)CN(C(=O)c4ccccc4)C[C@@H]23)cc1,-18.0,/,/,/,/,35.6,/
O=C(CCCCCCC(=O)Nc1ccc(CO)cc1)NOCc1ccccc1,/,-8.9[16.7 µM],-4.5,/,/,-41.2,/
O=C(CC(NC(=O)c1ccccc1Cl)c1ccccc1)NCCc1ccc(Cl)cc1 (stereo not given),5.4,/,4.5,24.9*,-1.4,/,-0.5
CC(C)NC(=O)N(C)C[C@H]1Oc2ccc(NC(=O)Nc3ccc4c(c3)OCO4)cc2CC(=O)N([C@@H](C)CO)C[C@H]1C,6.9,-28.2[16.7 µM],-3.5,/,/,/,/
Cc1noc(C)c1NC(=O)N(C)C[C@@H]1OCCCC[C@@H](C)Oc2ccc(NC(=O)Cc3ccccc3)cc2C(=O)N([C@@H](C)CO)C[C@H]1C,2.6,-3.2[16.7 µM],4.9,/,/,/,/
CSc1sc(C(=O)O)c2c1C(=O)CC(C)(C)C2,/,-1.3,2.2,1.5,0.7,2.7,/
C[C@@H]1CN([C@@H](C)CO)C(=O)Cc2cc(NC(=O)Cc3ccccc3)ccc2O[C@@H]1CN(C)C(=O)Nc1ccccc1,1.6,11.5[16.7 µM],-6.9,/,/,-3.2,/
